From ChEMBL document CHEMBL1144441, “Identification of a novel cardenolide (2''-oxovoruscharin) from Calotropis procera and the hemisynthesis of novel derivatives displaying potent in vitro antitumor activities and high in vivo tolerance: structure-activity relationship analyses” (J Med Chem, 2005)

Assays:
[1] = Concentration required for 50% growth inhibition of human Hs 683 cancer cell lines after 3 days of culture; type: functional, cell-based; conditions: 72 h
Summary of the method: (§1)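 MTT overall-growth assay on the five lines. Cells were plated for 24 h at 10 000–40 000 cells/mL, depending on cell type. Nine concentrations from 10^-9 to 10^-5 M in semilog steps were applied for 72 h. Formazan was read at 570 nm against a 630 nm reference, in sextuplicate. IC50 = concentration reducing overall growth by 50% versus untreated control.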

[2] = tested on: HCT-15; assay: Concentration required for 50% growth inhibition of human HCT-15 cancer cell lines after 3 days of culture; type: functional, cell-based; conditions: HCT-15, 72 h; summary of the method: as §1
[3] = tested on: A549; assay: Concentration required for 50% growth inhibition of human A549 cancer cell lines after 3 days of culture; type: functional, cell-based; conditions: A549, 72 h; summary of the method: as §1
[4] = tested on: LoVo; assay: Concentration required for 50% growth inhibition of human LoVo cancer cell lines after 3 days of culture; type: functional, cell-based; conditions: 72 h; summary of the method: as §1
[5] = tested on: Mus musculus; assay: Maximum tolerated dose after intraperitoneal administration in mouse (period of 28 days); type: functional
Summary of the method: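 Healthy, non-tumour-bearing B6D2F1 mice given one acute intraperitoneal dose, three mice per dose group, doses 5, 10, 20, 40, 80, 120 and 160 mg/kg. Survival and body weight followed for 28 days after injection. MTD is the highest single dose causing no deaths over the period.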

[6] = tested on: U373 MG; assay: Concentration required for 50% growth inhibition of human U373 cancer cell lines after 3 days of culture; type: functional, cell-based, U-373MG ATCC; conditions: 72 h; summary of the method: as §1

Row | Structure (SMILES) | IC50 [1] [nM] | IC50 [2] [nM] | IC50 [3] [nM] | IC50 [4] [nM] | MTD [5] [mg/kg] | IC50 [6] [nM]
1 | CC(O)CCC(=O)OC[C@]12C[C@H]3OC4(O)[C@@H](O[C@H](C)C[C@@]45NC(=O)CS5)O[C@@H]3C[C@@H]1CC[C@@H]1[C@@H]2CC[C@]2(C)[C@@H](C3=CC(=O)OC3)CC[C@]12CO (stereo partly specified) | 370 | 1500 | 414 | 1560 | >40 | 1190
2 | C[C@@H]1C[C@@]2(N[C@H](CC(O)c3ccccc3)CS2)C2(O)O[C@@H]3C[C@@]4(CO)[C@@H](CC[C@@H]5[C@@H]4CC[C@]4(C)[C@@H](C6=CC(=O)OC6)CC[C@]54CO)C[C@H]3O[C@@H]2O1 (stereo partly specified) | 3 | 31 | 2 | 19 | – | 28
3 | C[C@@H]1C[C@@]2(NC(=O)CS2)C2(O)O[C@@H]3C[C@@]4(COS(C)(=O)=O)[C@@H](CC[C@@H]5[C@@H]4CC[C@]4(C)[C@@H](C6=CC(=O)OC6)CC[C@]54CO)C[C@H]3O[C@@H]2O1 (stereo partly specified) | 3420 | > 10000 | 3650 | 8390 | – | 7310
4 | Cc1ccc(S(=O)(=O)OC[C@]23C[C@H]4OC5(O)[C@@H](O[C@H](C)C[C@@]56N=C(N)CS6)O[C@@H]4C[C@@H]2CC[C@@H]2[C@@H]3CC[C@]3(C)[C@@H](C4=CC(=O)OC4)CC[C@]23CO)cc1 (stereo partly specified) | 1430 | 5800 | 2720 | 1060 | 10 | 9960
5 | C[C@@H]1C[C@@]2(N[C@H](CC(=O)c3ccccc3)CS2)C2(O)O[C@@H]3C[C@@]4(CO)[C@@H](CC[C@@H]5[C@@H]4CC[C@]4(C)[C@@H](C6=CC(=O)OC6)CC[C@]54CO)C[C@H]3O[C@@H]2O1 (stereo partly specified) | 4 | 34 | 3 | 18 | 80 | 34
6 | CC(=O)OC[C@]12C[C@H]3OC4(O)[C@@H](O[C@H](C)C[C@@]45NC(=O)CS5)O[C@@H]3C[C@@H]1CC[C@@H]1[C@@H]2CC[C@]2(C)[C@@H](C3=CC(=O)OC3)CC[C@]12CO (stereo partly specified) | 2780 | 4430 | 1860 | 2770 | >40 | 4600
7 | C[C@@H]1C[C@@]2(NCCS2)C2(O)O[C@@H]3C[C@@]4(CO)[C@@H](CC[C@@H]5[C@@H]4CC[C@]4(C)[C@@H](C6=CC(=O)OC6)CC[C@]54CO)C[C@H]3O[C@@H]2O1 (stereo partly specified) | 3 | 21 | 4 | 13 | 5 | 31
8 | C[C@@H]1C[C@@]2(N[C@@H](CC(=O)c3ccccc3)CS2)C2(O)O[C@@H]3C[C@@]4(CO)[C@@H](CC[C@@H]5[C@@H]4CC[C@]4(C)[C@@H](C6=CC(=O)OC6)CC[C@]54CO)C[C@H]3O[C@@H]2O1 (stereo partly specified) | 4 | 44 | 4 | 18 | 80 | 38
9 | Cc1ccc(S(=O)(=O)OC[C@]23C[C@H]4OC5(O)[C@@H](O[C@H](C)C[C@@]56NC(=O)CS6)O[C@@H]4C[C@@H]2CC[C@@H]2[C@@H]3CC[C@]3(C)[C@@H](C4=CC(=O)OC4)CC[C@]23CO)cc1 (stereo partly specified) | 45 | 382 | 48 | 89 | – | 326
